# Results taken from paper PMC10558795 (Redox Biology, 2023).
# Experiments:
# [1] = tested on: mouse NRF2 target genes in the esophageal epithelium; assay: RNAseq of esophageal epithelium of Sox2CreER; format: in vivo; conditions: PYR given after tamoxifen induction
# Summary of the method: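 Sox2CreER;LSL-Nrf2^E79Q/+ mice induced with tamoxifen (75 mg/kg/day i.p., 5 days), then dosed orally with test compound in N-methyl-2-pyrrolidone:PEG300 (1:9). Part of forestomach resected at Week 1; esophageal epithelium harvested at sacrifice, Week 3. Total RNA sequenced; data normalized; overall NRF2 target-gene expression calculated at natural log scale.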
# adult wild-type mice = assay: Dose-finding experiment in adult wild-type mice; format: in vivo, mouse
# Summary of the method: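 Adult wild-type mice, n = 5 per group, dosed orally once daily for 4 weeks with test compound dissolved in N-methyl-2-pyrrolidone:PEG300 (1:9). Grooming, physical strength, movement and body weight tracked during dosing; blood collected for complete blood count, analysed by ANOVA.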
# NRF2-ARE binding = NRF2-ARE binding (Homo sapiens, UniProt Q16236, W24C); assay: ELISA-based TransAM NRF2-ARE binding assay with KYSE70 nuclear extracts
# NRF2-ARE binding, sequence (Q16236 whole entry W24C): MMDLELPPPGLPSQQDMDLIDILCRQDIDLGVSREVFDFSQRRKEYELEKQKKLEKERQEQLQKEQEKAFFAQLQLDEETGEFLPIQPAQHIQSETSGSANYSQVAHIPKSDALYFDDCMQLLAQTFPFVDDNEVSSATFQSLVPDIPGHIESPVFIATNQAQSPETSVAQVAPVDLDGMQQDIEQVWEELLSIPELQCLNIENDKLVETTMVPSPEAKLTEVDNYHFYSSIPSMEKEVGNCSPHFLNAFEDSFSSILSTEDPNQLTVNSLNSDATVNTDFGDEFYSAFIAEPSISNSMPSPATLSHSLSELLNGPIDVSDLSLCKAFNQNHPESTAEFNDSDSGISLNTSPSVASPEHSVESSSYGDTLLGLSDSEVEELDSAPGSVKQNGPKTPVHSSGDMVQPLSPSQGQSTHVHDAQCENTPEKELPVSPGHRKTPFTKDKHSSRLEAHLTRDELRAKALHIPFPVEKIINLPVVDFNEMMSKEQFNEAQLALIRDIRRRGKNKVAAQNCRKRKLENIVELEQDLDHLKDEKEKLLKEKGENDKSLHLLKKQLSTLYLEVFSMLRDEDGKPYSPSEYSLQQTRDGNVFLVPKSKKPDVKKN
# Summary of the method: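 TransAM ELISA: nuclear extract from untreated KYSE70 cells (20 μg/well) added to wells containing ARE oligonucleotide. Test compound, competitor or mutated competitor added, then 1 h incubation with mild agitation and washing. Anti-NRF2 antibody 1 h, then HRP-conjugated secondary antibody and substrate; A450nm read.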
# NRF2 (NRF2^Mut-KYSE180) = NRF2 (NRF2^Mut-KYSE180) (Homo sapiens, UniProt Q16236, D77V); assay: CHX chase analysis of NRF2 half-life in KYSE180 cells; format: cell-based; conditions: PYR 10 μM, MIT 20 nM
# NRF2 (NRF2^Mut-KYSE180), sequence (Q16236 whole entry D77V): as the sequence (Q16236 whole entry W24C) above, with C24W, D77V counted along it
# Summary of the method: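 Cells were grown in RPMI1640 GlutaMAX with 10% FBS and 1% penicillin/streptomycin at 37 °C, 5% CO₂. They were pre-incubated 4 h with test compound, then given 200 μg/ml cycloheximide to block protein synthesis. Cells were harvested at set time points after cycloheximide. Total lysates were run on SDS-PAGE and blotted for NRF2 and GAPDH, and band densities were used to calculate NRF2 half-life.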
# [2] = Pharmacokinetics of PYR in mice, i.p.; format: in vivo; conditions: 30 mg/kg/day; extrapolated from literature Cmax
# [3] = tested on: NRF2 and NQO1 expression in NRF2^Mut-KYSE70 cells; assay: Western blotting of NRF2 and NQO1 expression in KYSE70 cells; format: cell-based, human; conditions: KYSE70 cells
# Summary of the method: (§1)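 Nuclear and cytosolic fractions prepared with an extraction kit, or whole-cell lysates in RIPA buffer. Proteins separated by SDS-PAGE, transferred to nitrocellulose, blocked and probed with primary antibody overnight at 4 °C. Chemiluminescence detected on film and quantified by densitometry; band data as mean ± SD, Student's t-test.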
# [4] = tested on: Sox2CreER;LSL-Nrf2^E79Q/+ mice; assay: Therapeutic effect on the NRF2^high esophageal phenotype in Sox2CreER; format: in vivo, mouse
# Summary of the method: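 Sox2CreER;LSL-Nrf2^E79Q/+ mice induced with tamoxifen (75 mg/kg/day i.p., 5 days), then given oral test compound in N-methyl-2-pyrrolidone:PEG300 (1:9). Part of forestomach resected at Week 1; rest of forestomach and esophageal epithelium taken at Week 3 sacrifice, with BrdU 50 mg/kg i.p. 2 h before. Analysis by Western blotting, H&E, and IHC (DAB, no-primary-antibody controls).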
# STAT3 = assay: pSTAT3 and STAT3 expression in KYSE70 cells; format: cell-based, human; conditions: up to 10 μM
# Summary of the method: as §1
# [5] = PYR given after tamoxifen induction
structure (smiles),measurement,setting,value
"CCc1nc(N)nc(N)c1-c1ccc(Cl)cc1 [PYR, Pyrimethamine]",Overall mRNA expression level of mouse NRF2 target genes in the esophageal epithelium,[1],significantly inhibited the overall mRNA expression level
same,Myelosuppression (complete blood count),adult wild-type mice; 30 mg/kg/day,not myelosuppressive
same,Myelosuppression (complete blood count),"adult wild-type mice; 60 mg/kg/day, p.o., 4 weeks",resulted in myelosuppression including leukopenia and lymphopenia
same,Impact on body weight and general health,"adult wild-type mice; 15, 30 and 60 mg/kg/day, p.o., 4 weeks",did not observe any negative impact
same,NRF2-ARE binding activity,NRF2-ARE binding,did not observe any changes
same,Effect on NRF2 half-life,NRF2 (NRF2^Mut-KYSE180),shortened NRF2 half-life
same,Concentration expected in mouse tissues,[2],~10 µM
same,Expression of nuclear NRF2 and cytoplasmic NQO1,[3],inhibited the expression of nuclear NRF2 and cytoplasmic NQO1 in a dose- and time-dependent manner
same,NRF2^high esophageal phenotype,"[4]; 30 mg/kg/day, p.o.",effectively inhibited
same,Toxicity,"[4]; 30 mg/kg/day, p.o.",no observed toxicity
same,Expression of NRF2 and its target genes (HMOX1 and AKR1C3) in the esophageal epithelium,[4]; [5],significantly inhibited the expression
same,"NQO1, GCLC and GCLM expression in the esophageal epithelium",[4]; [5],"inhibited, yet without statistical significance"
same,NRF2 expression in the forestomach,[4]; [5],significantly inhibited
same,pSTAT3 and STAT3 expression,STAT3,did not significantly inhibit
